From paper PMC3545090 (Biochemistry, 2012)
Entries after “also recorded” stand apart in the source; their conditions may differ.

Assays:
kinases = conditions: binding affinity for kinases; ref [30]; cited from earlier work
[1] = test system: peripheral T-cell lymphoma cells; conditions: cells with elevated Syk Y525/Y526 phosphorylation; ref [8]; cited from earlier work
rheumatoid arthritis = conditions: vs placebo; ref [32]; cited from earlier work
non-Hodgkins lymphomas = conditions: ongoing trial, very small cohort; ref [29]; cited from earlier work
Syk-EGFP = Syk-EGFP (Mus musculus, UniProt P48025); test: In vitro kinase assay, immobilized Syk-EGFP, ELISA-based fluorescence detection; format: biochemical; conditions: for rate of phosphorylation compared with other substrates: Syk-EGFP 6 nM, each substrate 4 μM, 5 mM MnCl2, HEPES pH 7.2 (Fig. 2b)
Outline: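 Syk-EGFP immunoprecipitated from lysates of DT40 chicken B cells on anti-GFP beads. Bead-bound kinase (6 nM in the 4 μM substrate comparison) was mixed with peptide (4 μM, or a concentration range) in 500 μM ATP, 5 mM MnCl2, HEPES pH 7.2. Timed aliquots were EDTA-quenched. Neutravidin-captured peptide was probed with 4G10 anti-phosphotyrosine and HRP secondary, then read by Amplex Red (ex 532/em 590 nm). Initial velocities were fitted to a sigmoidal curve; three replicates.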

Syk [2] = molecular target: T1, Syk (Homo sapiens, UniProt P43405); conditions: cited from earlier work
DG75 cells = test: Cell toxicity in DG75 cells; format: cell-based; conditions: high concentrations, in the presence of BCR activation and oxidative stress; loss of tubulin and Syk immunoblot signal
Syk [3] = molecular target: T1, Syk; test: Western blot of Syk tyrosine phosphorylation in inhibitor-treated DG75 cells; format: cell-based; conditions: anti-IgM 5 μg/mL + H2O2 1 mM
Syk Y525/526 = test: Western blot of Syk Y525/526 phosphorylation in primary splenic B cells; format: cell-based; conditions: mouse primary splenic B cells, anti-IgM F(ab′)2
Outline: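 Mouse splenic B cells enriched by panning, at 5 × 10^6 cells/mL, pre-treated with tyrosine kinase inhibitor or DMSO vehicle. SAStide biosensor peptide (25 μM) added 15 min before anti-IgM F(ab′)2 (5 μg/mL); harvested 0, 5, 10, 15 min after. Immunoblot: 5% goat serum block 1 h; primary antibodies 1:1,000, 1 h at room temperature; HRP secondary, ECL detection.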

[4] = test system: acute myelogenous leukemia; conditions: ref [34]; cited from earlier work
allergic rhinitis = conditions: delivered intranasally; ref [31]; cited from earlier work
[5] = 500 μM ATP, average of three replicate experiments
[6] = different enzyme preparation and ATP concentration from this paper, ref [13b]

Sequence of Syk-EGFP (P48025 whole entry): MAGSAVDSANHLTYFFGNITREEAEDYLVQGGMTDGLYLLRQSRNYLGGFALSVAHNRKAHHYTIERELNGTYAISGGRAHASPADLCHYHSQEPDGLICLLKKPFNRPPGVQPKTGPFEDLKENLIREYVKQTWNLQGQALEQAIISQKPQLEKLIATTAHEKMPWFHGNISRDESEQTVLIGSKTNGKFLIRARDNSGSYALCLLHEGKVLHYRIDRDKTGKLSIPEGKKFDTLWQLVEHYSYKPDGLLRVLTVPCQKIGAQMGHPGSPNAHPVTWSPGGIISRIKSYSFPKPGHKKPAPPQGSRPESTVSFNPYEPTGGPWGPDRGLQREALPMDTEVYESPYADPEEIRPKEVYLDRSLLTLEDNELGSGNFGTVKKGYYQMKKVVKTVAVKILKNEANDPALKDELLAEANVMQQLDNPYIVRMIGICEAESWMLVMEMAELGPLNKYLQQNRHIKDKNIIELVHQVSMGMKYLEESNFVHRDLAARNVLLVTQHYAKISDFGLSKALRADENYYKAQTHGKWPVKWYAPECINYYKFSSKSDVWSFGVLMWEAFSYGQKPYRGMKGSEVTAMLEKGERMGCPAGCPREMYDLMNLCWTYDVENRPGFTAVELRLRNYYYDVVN

## COc1cc(Nc2ncc(F)c(Nc3ccc4c(n3)NC(=O)C(C)(C)O4)n2)cc(OC)c1OC [R406]
kinases
  kinase selectivity: one of the least selective kinase inhibitors evaluated
[1]
  apoptosis and proliferation: induces apoptosis and blocks proliferation

## COc1cc(Nc2ncc(F)c(Nc3ccc4c(n3)N(COP(=O)(O)O)C(=O)C(C)(C)O4)n2)cc(OC)c1OC [fostamatinib]
Rheumatoid arthritis
  benefit in rheumatoid arthritis, patients receiving methotrexate: significant benefit (over placebo)
non-Hodgkins lymphomas
  response by lymphoma subtype: slightly better response in chronic lymphocytic leukemia than the other types
  response rates: response rates were low overall

## GGDEEDYEEPDEPGGKbGG [SAStide]
Syk-EGFP; SAStide at a range of concentrations, immunoprecipitated Syk-EGFP, 500 μM ATP, 5 mM MnCl2, HEPES pH 7.2, sigmoidal fit, three replicate experiments
  Vmax: 11 ± 1 pmol/min
Syk-EGFP; [5]
  rate of phosphorylation compared with other substrates: phosphorylated more rapidly than the previously reported Syktide sequence, but not as rapidly as the phage display-derived sequence; also recorded: phosphorylated more efficiently than the parent Syktide
Syk-EGFP; concentrations up to 100 μM, immunoprecipitated Syk-EGFP
  substrate inhibition: no substrate inhibition at concentrations up to 100 μM
Syk-EGFP; read-out: Khalf (substrate concentration at half of Vmax in a sigmoidal curve, analogous to Km), SAStide at a range of concentrations, immunoprecipitated Syk-EGFP, 500 μM ATP, 5 mM MnCl2, HEPES pH 7.2, sigmoidal fit, average of three replicate experiments
  Km: 86 ± 10 µM

## GGEDDEYEEVGGKbGG [Syktide]
Syk [2]; [6]
  Km: 3 µM
  kcat: 1.04 s⁻¹

## Oc1cc(O)cc(/C=C/c2ccc(O)c(O)c2)c1 [piceatannol, 3,4,3′,5′-tetrahydroxy-trans-stilbene]
DG75 cells
  toxicity to DG75 cells: toxic to DG75 cells
Syk [3]
  level of Syk tyrosine phosphorylation (Western blot): reduction in the level of Syk tyrosine phosphorylation
Syk Y525/526
  Y525/526 phosphorylation in the presence of inhibitor (Western blot): Y525/526 remained phosphorylated

## Cc1nc(Nc2ncc(C(=O)Nc3c(C)cccc3Cl)s2)cc(N2CCN(CCO)CC2)n1 [dasatinib]
Syk [3]
  level of Syk tyrosine phosphorylation (Western blot): reduction in the level of Syk tyrosine phosphorylation
Syk Y525/526
  Y525/526 phosphorylation in the presence of inhibitor (Western blot): Y525/526 remained phosphorylated

## gemtuzumab ozogamicin: therapeutic antibody conjugated to a toxin
[4]
  response in relation to lower Syk expression: lack of response

## GGEDPDYEWPSAGGKbGG [Phage]
Syk [2]; phage display peptide, Syk, ref [13d]
  substrate inhibition at higher concentrations: greater than 20 μM
Syk-EGFP; [5]
  rate of phosphorylation compared with other substrates: more efficiently phosphorylated

## Oc1cccc(Nc2ncc(F)c(Nc3cccc(O)c3)n2)c1 [R112]
Allergic rhinitis
  relief of allergic rhinitis symptoms: effective for relieving allergic rhinitis symptoms
